# Source: ChEMBL document CHEMBL4368921, “Discovery of novel simplified isoxazole derivatives of sampangine as potent anti-cryptococcal agents” (2019)
# Active and inactive are the calls of the source. No cut-off for these calls is given here.
# Assays:
# Cryptococcus neoformans [1] = assay: Antifungal activity against Cryptococcus neoformans var. grubii H99 after 48 hrs by serial dilution method; assay type: functional
# Procedure, shortened: (§1)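 Broth serial dilution per NCCLS. Medium was RPMI 1640 buffered with 0.165M MOPS, NaHCO3 (0.2%) and NaOH (0.27%). Strains were pre-grown in YPD at 30 °C with shaking. Inoculum 10³ CFU/mL; compounds in DMSO. Plates incubated at 35 °C for 48 h. MIC80 is the concentration giving 80% inhibition.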
# Candida albicans = assay: Antifungal activity against Candida albicans SC5314 after 48 hrs by serial dilution method; assay type: functional; details: SC5314, 48 h; procedure, shortened: as §1
# Cryptococcus gattii = assay: Antifungal activity against Cryptococcus gattii ATCC 14116 after 48 hrs by serial dilution method; details: ATCC 14116, 48 h
# Cryptococcus neoformans [2] = assay: Antifungal activity against Cryptococcus neoformans var. grubii ATCC 34877 after 48 hrs by serial dilution method; assay type: functional; details: var. grubii ATCC 34877, 48 h; procedure, shortened: as §1
# Cryptococcus neoformans [3] = assay: Antibiofilm activity against Cryptococcus neoformans var. grubii H99 at 0.062 to 8 ug/mL after 24 hrs by XTT analysis; assay type: functional, organism-based
# Procedure, shortened: (§2)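 H99 cells at 1.0×10^6 CFU/mL in RPMI 1640 left to adhere 90 min at 37 °C. Non-adherent cells were removed and the wells washed three times with PBS. Fresh RPMI with drug (0.062-8 µg/mL) or drug-free control was added, then 24 h more at 37 °C. Formation rate by XTT reduction. Means ± SD of three independent experiments; ANOVA and t-test.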
# Cryptococcus neoformans [4] = assay: Fungistatic activity against Cryptococcus neoformans var. grubii H99 at 16 ug/mL up to 48 hrs by time-growth curve assay; assay type: functional, organism-based
# Procedure, shortened: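 Exponential-phase H99 cells were resuspended in fresh RPMI 1640 at 2×10^6 cells/mL, drug was added, and cultures were shaken at 200 rpm and 30 °C. Aliquots were removed and counted at 0, 3, 6, 9, 12, 24 and 48 h. The control received DMSO. Three independent experiments were run.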
# Cryptococcus neoformans [5] = assay: Fungicidal activity against Cryptococcus neoformans var. grubii H99 at 16 ug/mL after 48 hrs by time-kill assay; assay type: functional, organism-based
# Procedure, shortened: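 Exponential-phase H99 cells were washed three times in PBS and resuspended in RPMI 1640 at 2×10^6 cells/mL. After drug was added, cultures were shaken at 200 rpm and 30 °C. Samples were taken at 0, 6, 12, 24 and 48 h, diluted, and plated on SDA agar. Viable counts were read after 48 h at 30 °C.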
# Cryptococcus neoformans [6] = assay: Cell cycle arrest in Cryptococcus neoformans var. grubii H99 assessed as accumulation of cells at G1 phase at 1 ug/mL after 24 hrs by propidium iodide staining-based flow cytometric analysis (reference value: 12.24%); assay type: functional
# Procedure, shortened: (§3)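 Exponential H99 cells washed three times with PBS and set at 5×10^5 cells/mL in RPMI 1640. Dosed 0.5, 1 or 2 µg/mL and shaken (200 rpm) at 30 °C for 24 h. Walls digested 1 h at 30 °C in PBS with 0.24% snailase, then fixed overnight in 70% ethanol. Stained with 50 µg/mL PI, 4 °C, 30 min; ~1×10^6 cells read by flow cytometry.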
# Cryptococcus neoformans [7] = assay: Induction of apoptosis in Cryptococcus neoformans var. grubii H99 assessed as early apoptotic cells at 2 ug/mL after 24 hrs by annexin V-FITC/propidium iodide staining-based flow cytometric analysis (reference value: 1.05%); assay type: functional
# Cryptococcus neoformans [8] = assay: Induction of apoptosis in Cryptococcus neoformans var. grubii H99 assessed as late apoptotic cells at 1 ug/mL after 24 hrs by annexin V-FITC/propidium iodide staining-based flow cytometric analysis (reference value: 0.15%); assay type: functional
# Cryptococcus neoformans [9] = assay: Fungicidal activity against Cryptococcus neoformans var. grubii H99 at 2 ug/mL after 48 hrs by time-kill assay; assay type: functional, organism-based
# Procedure, shortened: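 Time-kill: PBS-washed exponential H99 cells at 2×10^6 cells/mL in 5 mL RPMI 1640 with drug, shaken (200 rpm) at 30 °C. Samples taken at 0, 6, 12, 24 and 48 h, diluted and plated on SDA. CFU counted after 48 h at 30 °C.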
# Cryptococcus neoformans [10] = assay: Inhibition of melanin production in Cryptococcus neoformans var. grubii H99 at 16 ug/mL; assay type: functional, organism-based
# Procedure, shortened: (§4)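 PBS-washed exponential H99 cells at 1×10^6 cells/mL in RPMI 1640 with drug. Drops placed on L-DOPA (melanin) or urea (urease) medium and incubated at 37 °C. Read-out: black versus white colonies for melanin, red medium for urease.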
# Cryptococcus neoformans [11] = assay: Induction of apoptosis in Cryptococcus neoformans var. grubii H99 assessed as early apoptotic cells at 0.5 ug/mL after 24 hrs by annexin V-FITC/propidium iodide staining-based flow cytometric analysis (reference value: 1.05%); assay type: functional
# Cryptococcus neoformans [12] = assay: Induction of apoptosis in Cryptococcus neoformans var. grubii H99 assessed as necrotic cells at 2 ug/mL after 24 hrs by annexin V-FITC/propidium iodide staining-based flow cytometric analysis (reference value: 0.19%); assay type: functional
# Cryptococcus neoformans [13] = assay: Fungistatic activity against Cryptococcus neoformans var. grubii H99 assessed as inhibition of cell growth at 1 ug/mL up to 48 hrs by time-growth curve assay; assay type: functional; details: read-out: GI
# Procedure, shortened: (§5)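 Exponential H99 cells at 2×10^6 cells/mL in 5 mL RPMI 1640 with drug (0.062-1 µg/mL) or DMSO control. Shaken at 200 rpm, 30 °C. Cells counted at 0, 3, 6, 9, 12, 24 and 48 h. Three independent experiments.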
# Cryptococcus neoformans [14] = assay: Induction of apoptosis in Cryptococcus neoformans var. grubii H99 assessed as late apoptotic cells at 2 ug/mL after 24 hrs by annexin V-FITC/propidium iodide staining-based flow cytometric analysis (reference value: 0.15%); assay type: functional
# Cryptococcus neoformans [15] = assay: Induction of apoptosis in Cryptococcus neoformans var. grubii H99 assessed as necrotic cells at 0.5 ug/mL after 24 hrs by annexin V-FITC/propidium iodide staining-based flow cytometric analysis (reference value: 0.19%); assay type: functional
# Cryptococcus neoformans [16] = assay: Cell cycle arrest in Cryptococcus neoformans var. grubii H99 assessed as accumulation of cells at G1 phase at 2 ug/mL after 24 hrs by propidium iodide staining-based flow cytometric analysis (reference value: 12.24%); assay type: functional; procedure, shortened: as §3
# Cryptococcus neoformans [17] = assay: Fungistatic activity against Cryptococcus neoformans var. grubii H99 up to 48 hrs by time-growth curve assay; assay type: functional, organism-based; procedure, shortened: as §5
# Cryptococcus neoformans [18] = assay: Induction of apoptosis in Cryptococcus neoformans var. grubii H99 assessed as early apoptotic cells at 1 ug/mL after 24 hrs by annexin V-FITC/propidium iodide staining-based flow cytometric analysis (reference value: 1.05%); assay type: functional
# Cryptococcus neoformans [19] = assay: Induction of apoptosis in Cryptococcus neoformans var. grubii H99 assessed as necrotic cells at 1 ug/mL after 24 hrs by annexin V-FITC/propidium iodide staining-based flow cytometric analysis (reference value: 0.19%); assay type: functional
# Cryptococcus neoformans [20] = assay: Inhibition of urease production in Cryptococcus neoformans var. grubii H99 at 64 ug/mL; assay type: functional, organism-based; procedure, shortened: as §4
# Cryptococcus neoformans [21] = assay: Cell cycle arrest in Cryptococcus neoformans var. grubii H99 assessed as accumulation of cells at G1 phase at 0.5 ug/mL after 24 hrs by propidium iodide staining-based flow cytometric analysis (reference value: 12.24%); assay type: functional; procedure, shortened: as §3
# Cryptococcus neoformans [22] = assay: Fungistatic activity against Cryptococcus neoformans var. grubii H99 at 0.25 ug/mL up to 48 hrs by time-growth curve assay; assay type: functional, organism-based
# Cryptococcus neoformans [23] = assay: Antibiofilm activity against Cryptococcus neoformans var. grubii H99 at 0.062 ug/mL after 24 hrs by XTT analysis relative to control; assay type: functional; procedure, shortened: as §2
# Cryptococcus neoformans [24] = assay: Induction of apoptosis in Cryptococcus neoformans var. grubii H99 assessed as late apoptotic cells at 0.5 ug/mL after 24 hrs by annexin V-FITC/propidium iodide staining-based flow cytometric analysis (reference value: 0.15%); assay type: functional
# Cryptococcus neoformans [25] = assay: Cell cycle arrest in Cryptococcus neoformans var. grubii H99 assessed as decrease in cells at S phase at 0.5 to 2 ug/mL after 24 hrs by propidium iodide staining-based flow cytometric analysis; assay type: functional, organism-based; procedure, shortened: as §3
smiles,measurement,setting,value
O=C1c2ccsc2C(=O)c2c(-c3cccs3)noc21,MIC80,Cryptococcus neoformans [1],2 µg/mL
same,MIC80,Candida albicans,> 64 µg/mL
O=C1c2ccsc2C(=O)c2c(-c3ccsc3)noc21,MIC80,Cryptococcus neoformans [1],1 µg/mL
same,MIC80,Candida albicans,> 64 µg/mL
O=C1c2ccsc2C(=O)c2c(-c3ccccc3F)noc21,MIC80,Cryptococcus neoformans [1],0.25 µg/mL
same,MIC80,Candida albicans,> 64 µg/mL
O=C1c2ccsc2C(=O)c2c(-c3cccc(Br)c3)noc21,MIC80,Cryptococcus neoformans [1],> 64 µg/mL
same,MIC80,Candida albicans,> 64 µg/mL
Cn1cccc1-c1noc2c1C(=O)c1sccc1C2=O,MIC80,Cryptococcus neoformans [1],4 µg/mL
same,MIC80,Candida albicans,16 µg/mL
C[C@@H](c1ncncc1F)[C@](O)(Cn1cncn1)c1ccc(F)cc1F [VORICONAZOLE],MIC80,Cryptococcus neoformans [1],0.12 µg/mL
same,MIC80,Candida albicans,0.12 µg/mL
same,MIC80,Cryptococcus gattii,0.12 µg/mL
same,MIC80,Cryptococcus neoformans [2],0.12 µg/mL
C[C@@H]1[C@H](O)[C@@H](C)/C=C/C=C/C=C/C=C/C=C/C=C/C=C/[C@H](O[C@@H]2O[C@H](C)[C@@H](O)[C@H](N)[C@@H]2O)C[C@@H]2O[C@](O)(C[C@@H](O)C[C@@H](O)[C@H](O)CC[C@@H](O)C[C@@H](O)CC(=O)O[C@H]1C)C[C@H](O)[C@H]2C(=O)O,Activity,Cryptococcus neoformans [3],Active
OC(Cn1cncn1)(Cn1cncn1)c1ccc(F)cc1F [FLUCONAZOLE],MIC80,Cryptococcus neoformans [1],2 µg/mL
same,Activity,Cryptococcus neoformans [4],Active
same,MIC80,Candida albicans,0.25 µg/mL
same,MIC80,Cryptococcus gattii,8 µg/mL
same,Activity,Cryptococcus neoformans [5],inactive
same,MIC80,Cryptococcus neoformans [2],8 µg/mL
O=C1c2ccsc2C(=O)c2c(-c3cccc(Cl)c3)noc21,MIC80,Cryptococcus neoformans [1],> 64 µg/mL
same,MIC80,Candida albicans,> 64 µg/mL
COCc1noc2c1C(=O)c1sccc1C2=O,MIC80,Cryptococcus neoformans [1],0.25 µg/mL
same,MIC80,Candida albicans,8 µg/mL
same,MIC80,Cryptococcus gattii,0.5 µg/mL
same,MIC80,Cryptococcus neoformans [2],0.25 µg/mL
O=C1c2ccsc2C(=O)c2c(-c3ccncc3)noc21,MIC80,Cryptococcus neoformans [1],0.25 µg/mL
same,MIC80,Candida albicans,8 µg/mL
same,MIC80,Cryptococcus gattii,1 µg/mL
same,MIC80,Cryptococcus neoformans [2],0.5 µg/mL
CCc1noc2c1C(=O)c1sccc1C2=O,Activity,Cryptococcus neoformans [6],49.14%
same,Activity,Cryptococcus neoformans [7],50.7%
same,Activity,Cryptococcus neoformans [8],5.39%
same,MIC80,Cryptococcus neoformans [1],0.031 µg/mL
same,Activity,Cryptococcus neoformans [9],Active
same,inhibition,Cryptococcus neoformans [10],Active
same,Activity,Cryptococcus neoformans [11],20.49%
same,Activity,Cryptococcus neoformans [12],0.32%
same,inhibition of growth at 1 µg/mL,Cryptococcus neoformans [13],100%
same,Activity,Cryptococcus neoformans [14],6.78%
same,MIC80,Candida albicans,2 µg/mL
same,Activity,Cryptococcus neoformans [15],1.35%
same,Activity,Cryptococcus neoformans [16],48.61%
same,Activity,Cryptococcus neoformans [17],Dose-dependent effect
same,Activity,Cryptococcus neoformans [18],39.23%
same,Activity,Cryptococcus neoformans [19],0.51%
same,MIC80,Cryptococcus gattii,0.25 µg/mL
same,inhibition,Cryptococcus neoformans [20],Active
same,Activity,Cryptococcus neoformans [3],Active
same,Activity,Cryptococcus neoformans [21],50.21%
same,MIC80,Cryptococcus neoformans [2],0.12 µg/mL
same,Activity,Cryptococcus neoformans [22],Active
same,Activity,Cryptococcus neoformans [23],>80%
same,Activity,Cryptococcus neoformans [24],3.33%
same,Activity,Cryptococcus neoformans [25],Active
O=C1c2ccsc2C(=O)c2c(-c3ccccc3Cl)noc21,MIC80,Cryptococcus neoformans [1],0.25 µg/mL
same,MIC80,Candida albicans,> 64 µg/mL
COc1ccccc1-c1noc2c1C(=O)c1sccc1C2=O,MIC80,Cryptococcus neoformans [1],0.5 µg/mL
same,MIC80,Candida albicans,> 64 µg/mL
O=C1c2ccsc2C(=O)c2c(-c3ccccn3)noc21,MIC80,Cryptococcus neoformans [1],0.25 µg/mL
same,MIC80,Candida albicans,8 µg/mL
O=C1c2ccsc2C(=O)c2c(-c3ccc(Br)cc3)noc21,MIC80,Cryptococcus neoformans [1],> 64 µg/mL
same,MIC80,Candida albicans,> 64 µg/mL
Cc1ccccc1-c1noc2c1C(=O)c1sccc1C2=O,MIC80,Cryptococcus neoformans [1],0.25 µg/mL
same,MIC80,Candida albicans,> 64 µg/mL
CCCc1noc2c1C(=O)c1sccc1C2=O,MIC80,Cryptococcus neoformans [1],0.12 µg/mL
same,MIC80,Candida albicans,4 µg/mL
same,MIC80,Cryptococcus gattii,0.25 µg/mL
same,Activity,Cryptococcus neoformans [3],Active
same,MIC80,Cryptococcus neoformans [2],0.12 µg/mL
COc1ccc(-c2noc3c2C(=O)c2sccc2C3=O)cc1,MIC80,Cryptococcus neoformans [1],1 µg/mL
same,MIC80,Candida albicans,> 64 µg/mL
COc1cccc(-c2noc3c2C(=O)c2sccc2C3=O)c1,MIC80,Cryptococcus neoformans [1],> 64 µg/mL
same,MIC80,Candida albicans,> 64 µg/mL
Cc1ccc(-c2noc3c2C(=O)c2sccc2C3=O)cc1,MIC80,Cryptococcus neoformans [1],1 µg/mL
same,MIC80,Candida albicans,> 64 µg/mL
O=C1c2ccsc2C(=O)c2c(-c3ccccc3Br)noc21,MIC80,Cryptococcus neoformans [1],0.25 µg/mL
same,MIC80,Candida albicans,> 64 µg/mL
Cc1cccc(-c2noc3c2C(=O)c2sccc2C3=O)c1,MIC80,Cryptococcus neoformans [1],1 µg/mL
same,MIC80,Candida albicans,> 64 µg/mL
